The list is a sample of the results.
Apaf1 activ – activators of human Apaf-1 apoptosome, primary screen, biochemical, DEVD-Rh110 fluorescence, uHTS. AID 489031, 2010. Apoptotic protease-activating factor 1 (Homo sapiens), O14727. hit rate 0.31% among 330,000. Apaf-1 apoptosome caspase-3 activation; stronger effect = lower value. activity change, negative = activation, % at 20 µM;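 active = activity change at or below -40% at 20 µM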
Target sequence (O14727 whole entry, looked up): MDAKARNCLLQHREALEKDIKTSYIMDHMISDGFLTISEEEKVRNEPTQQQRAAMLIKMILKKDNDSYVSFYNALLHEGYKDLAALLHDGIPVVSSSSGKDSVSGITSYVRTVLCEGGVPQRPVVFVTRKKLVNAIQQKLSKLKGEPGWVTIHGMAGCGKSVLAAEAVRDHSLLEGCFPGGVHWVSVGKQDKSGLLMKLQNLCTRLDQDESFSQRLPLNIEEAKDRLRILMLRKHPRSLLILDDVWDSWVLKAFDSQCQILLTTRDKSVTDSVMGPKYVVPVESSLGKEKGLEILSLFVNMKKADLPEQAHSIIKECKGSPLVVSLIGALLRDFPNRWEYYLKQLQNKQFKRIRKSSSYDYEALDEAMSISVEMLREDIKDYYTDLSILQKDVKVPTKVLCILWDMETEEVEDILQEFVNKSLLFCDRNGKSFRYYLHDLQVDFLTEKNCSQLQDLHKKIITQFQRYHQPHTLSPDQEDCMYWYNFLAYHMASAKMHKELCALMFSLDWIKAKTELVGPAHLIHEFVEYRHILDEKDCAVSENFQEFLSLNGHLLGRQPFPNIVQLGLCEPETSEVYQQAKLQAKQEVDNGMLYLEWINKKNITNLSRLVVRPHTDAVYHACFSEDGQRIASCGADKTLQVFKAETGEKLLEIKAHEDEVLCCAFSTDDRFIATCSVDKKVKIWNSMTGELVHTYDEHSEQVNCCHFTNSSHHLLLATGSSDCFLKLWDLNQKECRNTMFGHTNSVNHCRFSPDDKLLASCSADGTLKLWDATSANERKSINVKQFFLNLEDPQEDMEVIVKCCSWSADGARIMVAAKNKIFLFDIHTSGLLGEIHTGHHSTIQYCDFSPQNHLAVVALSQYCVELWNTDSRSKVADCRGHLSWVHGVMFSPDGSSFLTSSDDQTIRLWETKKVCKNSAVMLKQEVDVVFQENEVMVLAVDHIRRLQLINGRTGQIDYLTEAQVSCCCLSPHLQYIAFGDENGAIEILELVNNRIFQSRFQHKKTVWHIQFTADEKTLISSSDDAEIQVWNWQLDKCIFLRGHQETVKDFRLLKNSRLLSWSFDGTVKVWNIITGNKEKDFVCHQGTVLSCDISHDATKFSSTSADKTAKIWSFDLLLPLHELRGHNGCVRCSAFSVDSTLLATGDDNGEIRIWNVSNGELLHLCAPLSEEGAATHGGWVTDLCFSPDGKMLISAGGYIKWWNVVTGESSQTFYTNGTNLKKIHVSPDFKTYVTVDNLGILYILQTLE
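system = biochemical Apaf-1 apoptosome reconstitution | buffer or medium = 20 mM HEPES pH 7.5 with CHAPS, BSA | also added = dATP and cytochrome c as apoptosome triggers, (Z-DEVD)2-Rh110 substrate | incubation = 30 min compound preincubation and 50 min reaction, both room temperature | measured by = fluorescence, 540 nm emission, 480 nm excitation | read-out basis = Caspase-3 cleavage activity downstream of Apaf-1 activation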
Rh110 interf act – Rh110 fluorescence interference by putative Apaf-1 activators, confirmation, artefact control for Apaf-1 activator project, biochemical, 20 µM. shares compounds with Apaf1 activ. quenched caspase reaction, Ex480/Em540. fluorescence interference (activity change), % at 20 µM, hits read low. 980 tested, under 10 active;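 active = mean activity change at or below -40% when tested at 20 µM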
Apaf-1 act conf – Apaf-1 activators, single-dose retest, confirmation, biochemical, fluorescence, DEVD-Rh110, 20 µM; reconstituted apoptosome caspase-3 activity; stronger effect = lower value; shares compounds with Apaf1 activ; activity change, negative = activation, % at 20 µM; hit rate 5% among 980;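 active = mean activity change at or below -40%, meaning activation of 40% or more, at 20 µM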
Apaf1 act interf – fluorescence interference of Apaf-1 activator hits, dose response, artefact control for Apaf-1 activator project | fluorescence interference counterscreen, Apaf-1 activator assay | AID 588592, 2011 | shares compounds with Apaf1 activ | EC50, µM | 55 tested, under 10 active; call rule not given here
The depositor's hits bear a star; . = no result given.

SMILES | Apaf1 activ | Rh110 interf act | Apaf-1 act conf | others
O=C(NCCCn1ccnc1)c1noc2c1CCc1ccccc1-2 | 47 | . | .
O=C(N/N=C/c1ccc(O)c2ncccc12)c1cccc(Br)c1 | -68* | -1 | -4
COc1ccc(S(=O)(=O)N2CCCCCC2)cc1C(=O)NCCc1ccccc1 | 47 | . | .
Cc1cc(O)c(C(C)C)cc1N=Cc1cc([N+](=O)[O-])ccc1O | 44 | . | .
CCN(C(=S)NC(=O)c1ccco1)c1cccc2ccccc12 | 82 | . | .
COc1ccc(/C=C2/Sc3ccc(C(=O)NCCN4CCCCCC4)cc3NC2=O)cc1 | 49 | . | .
CC(=O)c1cccc(-c2ccc3c(=O)[nH]c(Nc4ccccc4)cc3c2)c1 | 96 | . | . | Apaf1 act interf=>100
COC(=O)CCC(=O)OC1(C)C(=O)C=C2C=C(C3CC3)N(CC3CC3)C=C2C1=O (centres undefined) | 57 | . | .
O=c1cc(N/N=C/c2ccccc2)[nH]c(=O)[nH]1 | 68 | . | .
CCOc1ccc(S(=O)(=O)N2CCc3ccccc3C2)cc1 | -120* | -5 | 12
CCC(C)c1ccc(NC(=O)C2CCN(c3ncccn3)CC2)cc1 (centres undefined) | -122* | 11 | 16
N=c1n(CC(=O)c2ccc(Br)cc2)c2ccccc2n1Cc1ccccc1 | 53 | . | .
CCCCCCCCNC(C)C(O)c1ccc(SC(C)C)cc1 (centres undefined) | 58 | . | .
Nc1ccc2cn[nH]c2c1 | 52 | . | .
C#CCOCCOCCOCCNc1nc(N2CCN(C(=O)CCCCCCCCCCNC(=O)[C@H](CCCCN)n3cc(CCO)nn3)CC2)nc(N2CCN(C(=O)CCCCCCCCCCNC(=O)[C@H](CCCCN)n3cc(C[C@@H](C)CC)nn3)CC2)n1 | 68 | . | .
COC(=O)C1=C(C)N(Cc2ccccc2)C(=NCc2cccc(Cl)c2)N[C@H]1c1ccccc1 | 56 | . | .
O=C1Nc2cc(Cl)c(Cl)cc2N(O)N1c1cccc(Cl)c1 | 44 | . | .
C/C(=N\NC(=O)c1nnn(-c2nonc2N)c1-c1cccs1)c1ccc(C)cc1 | -44* | 8 | 7
COc1ccc(CN2CC(C(=O)NCc3cccc(OC)c3)CC2=O)cc1 (centres undefined) | 67 | . | .
Cc1cc(C(=O)NC(=S)Nc2cccc(C(=O)O)c2C)ccc1[N+](=O)[O-] | -54* | 0 | 11
CCOC(=O)N1CCN(C2=C(NS(=O)(=O)c3ccc(C)cc3)C(=O)c3ccccc3C2=O)CC1 | 86 | . | .
O=C(c1ccc2ncsc2c1)N1CCCC(C(F)(F)F)C1 (centres undefined) | 42 | . | .
COc1ccccc1N1CCN(C(=O)c2cc(C(C)(C)C)oc2C)CC1 | -380* | 4 | 7
Cc1cc2cc(C(c3nnnn3Cc3ccco3)N3CCc4ccccc4C3)c(=O)[nH]c2cc1C (centres undefined) | 41 | . | .
CCOC(=O)CCC(=O)NNC(=O)COc1ccc(C(C)C)cc1Br | -108* | -9 | 9
SMILES | Apaf1 activ | Rh110 interf act | Apaf-1 act conf | others
Oc1ccc(NCc2cccc(OCc3ccccc3)c2)cc1 | 91 | . | .
COc1ccc(C2C(C#N)=C(N)OC(C(C)(C)C)=C2C#N)cc1OC (centres undefined) | -51* | 17 | 10
O=C(CCc1ccccc1)NNc1cc(N2CCCCC2)nc(N2CCCCC2)n1 | 60 | . | .
CN(C)CCCNC(=O)C(=O)NCC1OCCN1S(=O)(=O)c1cccs1 (centres undefined) | 64 | . | .
Cc1ccc2[nH]c3c(c2c1)CN(C(=O)CN1CCN(c2cccc(C)c2C)CC1)CC3 | 43 | . | .
C=C(C)C(=O)Nc1cccc(C2=NOC3(C2)C[C@@H](C(N)=O)N(C(=O)c2ccc(Cl)cc2)C3)c1 (some centres undefined) | -204* | 12 | -127* | Apaf1 act interf=>100
CCCCCCCCCCOC(=O)Cn1c(COc2ccc(OC)cc2)[n+](C)c2ccccc21 | 72 | . | .
Clc1ccc(-c2nnc3sc(Cc4cccs4)nn23)cc1 | 58 | . | .
C=CC(=O)Nc1ccc(Nc2nc(NC3CCC(N(C)C)CC3)nc3c2ncn3C(C)C)cc1 (centres undefined) | 46 | . | .
Nc1nc2ccc(OC(F)(F)F)cc2s1 | -1 | . | .
COc1ccc(N2CCN(Cc3nc4scc(-c5ccccc5)c4c(=O)[nH]3)CC2)cc1 | 44 | . | .
CCc1ccc2cccc3c2c1N=CN3C | 87 | . | .
CC1CCCCC1NC(=O)Cn1nnc2ccccc2c1=O (centres undefined) | -198* | 8 | 24
Fc1ccc(/C=N/Nc2nc3ccccc3[nH]2)cc1F | -64* | -4 | 13
COc1ccc2c(c1)CC/C(=C\Nc1ccc3c(c1)OCO3)C2=O | 78 | . | .
CCN(CC)CCNC(=O)c1ccc(NC(C)=O)cc1 | -2 | . | .
Cc1ccc(-n2nc3ccc(NC(=O)C(C)C)cc3n2)cc1 | -152* | 5 | 7
COC(=O)C1=C(C)N(Cc2ccccc2)C(=NCc2cc(OC)c(OC)c(OC)c2)N[C@H]1CCc1ccccc1 | 48 | . | .
C#CCOCCOCCOCCNc1nc(N2CCN(C(=O)[C@H](Cc3cc4ccccc4[nH]3)n3cc([C@@H](N)C(C)CC)nn3)CC2)nc(N2CCN(C(=O)[C@H](Cc3cc4ccccc4[nH]3)n3cc([C@@H](N)Cc4ccc(O)cc4)nn3)CC2)n1 (some centres undefined) | 60 | . | .
C[C@@H]1CN([C@H](C)CO)C(=O)Cc2cc(NS(=O)(=O)c3ccc(Cl)cc3)ccc2O[C@H]1CN(C)Cc1ccc(C(F)(F)F)cc1 | 41 | . | .
COc1ccc(OC)c(NC(=S)N2CCN(C/C=C/c3ccccc3)CC2)c1 | -300* | 9 | 13
COc1ccc(/C=N/n2c(C)nc3sc(C)c(C)c3c2=O)cc1OC | -145* | 15 | 12
CCN(CC)CCN(C(=O)c1ccc2c(c1)CCCC2)c1nc2ccc(OC)cc2s1 | 61 | . | .
Cc1cccc(OCc2nc3ccccc3c(=O)n2N)c1 | -92* | -1 | 5
O=C(NCCCN1CCCCCC1)c1cc2c(=O)oc3ccccc3c2s1 | 40 | . | .
SMILES | Apaf1 activ | Rh110 interf act | Apaf-1 act conf | others
CCN(CC)c1ccc(/C=N/N=C(N)N)c(O)c1 | -156* | -3 | 9
COC(=O)c1ccc(NC(=S)N2CCN(Cc3ccc(Cl)cc3)CC2)cc1 | -350* | 7 | 10
C#CCOCCOCCOCCNc1nc(N2CCN(C(=O)[C@H]([C@@H](C)CC)n3cc([C@@H](N)CC(C)C)nn3)CC2)nc(N2CCN(C(=O)[C@H](Cc3cc4ccccc4[nH]3)n3cc([C@@H](N)Cc4ccc(O)cc4)nn3)CC2)n1 | 56 | . | .
O=C(/C=C/c1ccco1)c1ccc(NC(=O)C23CC4CC(CC(C4)C2)C3)cc1 | 45 | . | .
CCOCCCNC(=O)COc1ccc(OC)cc1 | -293* | 12 | 12
CC(=O)N1CCn2c3c(c(=O)c4cc(C)ccc42)CCC31 (centres undefined) | 73 | . | .
COc1ccc(S(=O)(=O)N/N=C\c2ccc3c(c2)OCO3)c(OC)c1 | -120* | 0 | 6
CC(=O)c1ccc(NC(=O)CC2Nc3cccc4cccc(c34)NC2=O)cc1 (centres undefined) | 89 | . | .
CCCCc1oc2ccccc2c1C(=O)c1cc(I)c(OCCN(CC)CC)c(I)c1 | 53 | . | .
